# Compound activity as filed in PubChem BioAssay.
# MPTP block = mitochondrial permeability transition pore inhibitors, primary screen, biochemical, isolated mouse mitochondria, absorbance; inhibition, % at 10 µM; Ca2+ swelling absorbance, 30 min; AID 602449, 2012; 1.4% of 360,000 active;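 active = inhibition of 50% or more, scaled per plate between neutral and stimulator controls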;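 also: 0% = DMSO wells given calcium and 100% = 1 mM EGTA wells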
# SKN-1 block = suppressors of acrylamide-induced Pgst-4::GFP reporter in worms, primary screen, SKN-1 inhibitor project, whole organism, uHTS, GFP/RFP fluorescence ratio, strain VP596; inhibition, % at 21.8 µM; C. elegans VP596 Pgst-4::GFP/RFP ratio, 24 h; 0.49% of 360,000 active;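 active = interference check ratio from 0.5 to 1.5 plus GFP to RFP signal ratio inhibition reaching or exceeding a fixed threshold, cut at about 30% in these data, passing the limit was not always enough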
# ADAM10 inh = human ADAM10 inhibitors, primary screen, biochemical, QFRET, HTS; Disintegrin and metalloproteinase domain-containing protein 10 (Homo sapiens), O14672; recombinant ADAM10, EDANS/DABCYL FRET peptide cleavage, 3 h; inhibition, % at 7 µM; 0.62% of 370,000 active;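 active = inhibition above a per-campaign cutoff equal to the mean of compounds falling between control-based bounds plus 3 SD, cut at about 20% in these data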;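 also: 0% = DMSO wells while the 100% control is not disclosed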
# Target sequence (O14672 214-748 limits assumed): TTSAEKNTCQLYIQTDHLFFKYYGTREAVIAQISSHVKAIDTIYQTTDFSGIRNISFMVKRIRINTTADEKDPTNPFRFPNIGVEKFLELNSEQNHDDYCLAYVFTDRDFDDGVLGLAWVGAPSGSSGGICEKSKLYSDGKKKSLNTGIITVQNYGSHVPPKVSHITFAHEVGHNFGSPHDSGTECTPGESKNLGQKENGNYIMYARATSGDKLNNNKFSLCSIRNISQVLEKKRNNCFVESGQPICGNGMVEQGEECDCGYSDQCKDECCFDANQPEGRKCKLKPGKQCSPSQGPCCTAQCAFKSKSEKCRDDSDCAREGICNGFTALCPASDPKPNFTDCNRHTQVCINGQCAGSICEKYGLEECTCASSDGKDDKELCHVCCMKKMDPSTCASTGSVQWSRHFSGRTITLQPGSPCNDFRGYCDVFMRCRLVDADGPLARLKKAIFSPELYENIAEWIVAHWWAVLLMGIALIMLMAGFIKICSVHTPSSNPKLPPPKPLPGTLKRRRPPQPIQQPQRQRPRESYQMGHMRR
# NR3A LBD binder = binders of NR3A ligand-binding domain, primary screen, biophysical, differential scanning fluorimetry, uHTS; Glutamate receptor ionotropic, NMDA 3A (GRIN3A) ligand-binding domain; NR3A LBD differential scanning fluorimetry, Tm shift; 0% = protein alone, 100% = glycine-bound protein; Tm shift relative to glycine control, % at 25 µM; 2.5% of 340,000 active;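 active = melting temperature shift of at least 10% of the positive control shift, at one fixed dose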
# MT1-MMP act inh = blockers of MT1-MMP proenzyme processing, primary screen, HT1080 RFP-PRO-GFP cells, GFP/RFP fluorescence | GFP/RFP ratio change, % at 20 µM | AID 651647, 2012 | 0.061% of 360,000 active | Matrix metalloproteinase-14 (Homo sapiens), P50281 | GFP/RFP ratio fluorescence, overnight; percent of plate control window, DMSO zero;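 active = GFP/RFP ratio change of at least 30% with cell ATP level not reduced by more than half and red fluorescence within 50% of control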
#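 Assay system: RFP-PRO-GFP reporter HT1080 cells; read-out basis: GFP/RFP fluorescence ratio; benchmarks: DMSO wells and RFP-L50D-GFP cells; doses: 20 µM single dose, 1% DMSO; schedule: overnight cell settling, then overnight compound exposure, 37 °C, 5% CO2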
# ADAM17 inh = ADAM17 inhibitors, primary screen, biochemical, QFRET | 0.83% of 370,000 active | inhibition, % at 6.95 µM | recombinant ADAM17, EDANS/DABCYL FRET peptide cleavage;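 active = inhibition above the mean of compounds lying between control limits plus 3 SD, set per campaign, cut at about 8.5% in these data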;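 also: 0% = DMSO-only wells as the low control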
# Numbers without * were called inactive; nt = not tested or not shown. Shown are actives, neighbours in structure and some others; about 4.7% of the full set was active somewhere.
SMILES,MPTP block,SKN-1 block,ADAM10 inh,NR3A LBD binder,MT1-MMP act inh,ADAM17 inh
COc1ccc(-c2cc(-c3ccc(O)cc3)nc(N)c2C#N)cc1,1,12,-481,5,11,-234
c1ccc(CSc2ncnc3ccccc23)cc1,0,59*,6,-1,-8,2
c1ccc(Cn2c(-c3ccccc3)nc3nc4ccccc4nc32)cc1,0,8,-144,18*,-3,-50
O=C1NC(c2ccccc2)(C(F)(F)F)C(=O)N1Cc1cccnc1 (centres undefined),-3,16,6,20*,1,1
Cc1ccc2nc(NC(=O)CCNS(=O)(=O)c3ccc(Br)s3)sc2c1,3,1,nt,11*,0,nt
O=C(Oc1ccc2ccccc2c1)c1ccccc1,0,3,6,19*,0,1
NC(=O)c1oc2ccccc2c1NC(=O)c1nc2ccccc2s1,-3,-12,-17,-14,12,-8
Cc1ccc(NC(=S)NCc2ccc3[nH]c4c(c3c2)CCCC4)cc1,3,9,-11,11*,6,2
Clc1ccc2nc(N3CCCCC3)sc2c1,11,57*,0,-2,3,0
Oc1ccc(/C=N/N2CCCCC2)c(O)c1,-1,-3,3,33*,1,-1
O=C(CN1CCCC(O)C1)N1c2ccccc2Sc2ccc(C(F)(F)F)cc21 (centres undefined),0,5,-6,-2,-2,2
CCN1C(=O)/C(=C2/C=Cc3ccccc3N2C)OC1=S,-1,19,6,4,-12,-2
CCOC(=O)c1c(C)oc2c1c(C=NCCC(=O)O)c(O)c1ccccc12,0,37*,-6,1,-19,-2
Cc1nn(-c2ccc(F)cc2)c2sc(C(=O)N3CCCCCC3)cc12,-1,48*,7,-5,-5,0
COc1cc(NC(=O)c2cnc(N)o2)cc(C(=O)Nc2cccc(C(F)(F)F)c2)c1,0,17,-4,5,0,7
CCN1/C(=C(\O)c2ccccc2)C(=O)c2ccccc2S1(=O)=O,-4,44*,-3,-2,-9,0
COc1ccc(-n2c(=S)[nH]c3cc(C(=O)Nc4ccccc4OC)ccc3c2=O)cc1,nt,nt,0,nt,nt,0
CCOC(=O)CCC(NC(=O)c1ccc(NCN2C(=O)c3ccccc3C2=O)cc1)C(=O)OCC (centres undefined),-2,-23,-9,-6,-2,-6
Cc1nn(C)cc1CNC(=O)Nc1cccc(Cl)c1,2,-11,-11,1,1,-1
CN(C)S(=O)(=O)c1ccc(NC(=O)c2ccc(Br)o2)cc1,-2,2,nt,-2,11,nt
COc1ccc(NC(=O)CC2(CC(=O)N3CCOCC3)CCCC2)cc1Cl,4,-2,-1,0,4,-1
CCn1c(CNC(=O)c2ccc3c(c2)OCO3)nnc1SCC(=O)Nc1cc(C)ccc1OC,-6,16,1,10*,1,1
CCCCC(=O)N(CCOC)c1nnc(-c2cccnc2)s1,-4,-4,-4,0,0,-2
CCCc1nnc(NC(=O)CNc2ccc(F)cc2)s1,-4,3,-4,0,5,-1
O=S(=O)(/N=C(/Nc1nc2ccccc2s1)c1ccccc1)c1ccc(F)cc1,11,16,4,-1,-3,-2
SMILES,MPTP block,SKN-1 block,ADAM10 inh,NR3A LBD binder,MT1-MMP act inh,ADAM17 inh
O=C1/C(=C/c2ccccc2)SC(=S)N1C1CCS(=O)(=O)C1 (centres undefined),10,-1,-7,-1,3,-4
COCCNC(=O)NC(=O)COC(=O)C12CC3CC(CC(NC(C)=O)(C3)C1)C2,-3,17,2,1,4,-4
CC(C)Oc1cccc(C(=O)NC(=S)NCc2cccnc2)c1,0,32,-7,2,5,3
CC(/C=C/c1ccccc1F)=N\NC(=O)c1cccc(F)c1,-2,1,1,22*,6,2
CCCCOc1cccc(C(=O)NC(=S)Nc2cccc(C(F)(F)F)c2)c1,13,1,12,12*,1,3
O=C(CSc1nc2ccccc2s1)c1ccc(O)cc1O,2,12,5,30*,-4,7
CC(=O)c1cc(-c2cccc([N+](=O)[O-])c2)c(=O)n2c1CCC2,nt,nt,-11,nt,nt,-8
CCCCOc1ccc(/C=C/C(=O)NCCc2nc3ccccc3[nH]2)cc1,1,26,1,12*,-7,-4
C=CCN(Cc1nc(-c2ccccc2)no1)C(=O)c1ccoc1C,-2,-1,0,14*,1,-1
O=[N+]([O-])c1cc(-c2csc(NCCc3nc4cc(Cl)c(Cl)cc4n3CCCO)n2)ccc1Cl,1,3,8,-6,3,1
CCCC(=O)N1CCN(c2nc3ccccc3s2)CC1,2,3,4,-1,5,-2
CN(C(=O)c1ccccc1C(=O)OCC(=O)NCc1ccccc1)C1CCCCC1,-2,14,15,-2,-2,1
COc1ccc(NC(=O)c2ccc3[nH]c(C)c(C)c3c2)cc1,-1,11,-4,29*,8,0
O=C(Nc1ccc2oc(=O)ccc2c1)c1ccccc1[N+](=O)[O-],-2,-2,4,-1,3,-1
O=C(Cc1c(C(=O)O)[nH]c2ccc(Cl)cc12)Nc1ccc2c(c1)OCCO2,0,2,8,12*,2,-1
CCc1n[nH]c(=S)n1/N=C/c1cccc2ccccc12,1,2,5,2,0,-1
O=C(CCc1nc2ccccc2c(=O)[nH]1)Nc1ccc(F)c([N+](=O)[O-])c1,-1,7,-2,-3,-5,1
Cc1ccc(C2=[N+]([O-])C3(CCCCC/C3=N\NC(N)=O)N(O)C2(C)C)o1 (centres undefined),2,-12,0,-2,1,0
CC(C)(C)Nc1nc(SCC(=O)Nc2ccccc2Cl)nc(N2CCOCC2)n1,0,-8,6,17*,-2,5
O=C(Nc1ccc(Nc2ccccc2)cc1)c1ccc(Br)o1,6,-25,10,21*,12,4
